From publication PMC7549103 (ACS Medicinal Chemistry Letters, 2020)

How the values were obtained:
[1] = eLogD7.4; assay type: physicochemical; conditions: pH 7.4
[2] = Retest of activity over time; assay type: physicochemical
[3] = test system: MOLT-4 cells; assay: Cellular viability assay, MOLT-4 cells; assay type: cell-based, human
Method in brief: (§1)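 MOLT-4 is used as the BCL-XL-dependent human cancer cell line, and RS4;11 as the BCL-2-dependent line. Test compounds were tested in both lines in parallel.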

[4] = test system: RS4;11 cells; assay: Cellular viability assay, RS4; assay type: cell-based; conditions: Homo sapiens, RS4-11, 48 h, read-out: RS4;11 EC50
Method in brief: as §1

[5] = Single dose pharmacokinetics in rats; assay type: in vivo, Sprague-Dawley rats; conditions: rat, single oral dose of 5 mg/kg
[6] = biological target: GST-BCL-XL (Homo sapiens, UniProt Q07817); assay type: binding; conditions: BCL-XL TR-FRET Ki ratio
Chain of GST-BCL-XL (Q07817 whole entry): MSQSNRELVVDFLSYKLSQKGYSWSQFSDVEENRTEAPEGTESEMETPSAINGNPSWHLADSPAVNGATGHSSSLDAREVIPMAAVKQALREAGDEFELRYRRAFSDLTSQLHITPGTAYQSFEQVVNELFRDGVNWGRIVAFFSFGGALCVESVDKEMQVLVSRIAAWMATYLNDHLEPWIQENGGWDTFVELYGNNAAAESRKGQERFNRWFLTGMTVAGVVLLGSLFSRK

[7] = test system: MOLT-4 cells; conditions: cytochrome c release, caspase-3/-7 activation, Annexin-V staining; cited from earlier work

O=C(O)c1csc(N2CCc3cccc(C(=O)Nc4nc5ccccc5s4)c3C2)n1 [Compound 2]
eLogD7.4 [1]: 3.02

O=C(O)c1cccc(N2CCc3cccc(C(=O)Nc4nc5ccccc5s4)c3C2)n1 [Compound 3]
chromatographic logD [1]: 2.85

O=C(Nc1nc2ccccc2s1)c1cccc2c1CN(c1ccc(-c3ccn(Cc4ccccc4)c3)c(C(=O)O)n1)CC2 [Compound 5]
stability on storage (activity upon retest over time) [2]: lost activity upon retest over time

O=C(Nc1nc2ccccc2s1)c1cccc2c1CN(c1ccc(-c3cnn(Cc4ccccc4)c3)c(C(=O)O)n1)CC2 [Compound 6]
EC50 ([3]; Homo sapiens, MOLT-4, 48 h, read-out: MOLT-4 EC50, 10% HS, 48 hours): > 5 µM

Cc1c(-c2ccc(N3CCc4cccc(C(=O)Nc5nc6ccccc6s5)c4C3)nc2C(=O)O)cnn1Cc1ccccc1 [Compound 10]
EC50 [4]: > 5 µM
activity in cells (in words) ([3]; MOLT-4 (and RS4;11) cells, 10% human serum): low micromolar activity
Cmax-coverage (total drug exposure) of the cellular EC50 [5]: approximately 3 fold

Cc1nn(Cc2ccccc2)c(C)c1-c1ccc(N2CCc3cccc(C(=O)Nc4nc5ccccc5s4)c3C2)nc1C(=O)O [Compound 11]
improvement in target affinity relative to parent 6 [6]: ~11 fold

Cc1c(-c2ccc(N3CCc4cccc(C(=O)Nc5nc6ccccc6s5)c4C3)nc2C(=O)O)cnn1CC12CC3CC(CC(C3)C1)C2 [Compound 13]
mechanism-based effects in MOLT-4 cells [7]: disrupted BCL-XL:BIM complexes and induced classical features of apoptosis
in vitro efficacy against MOLT-4, fold more potent than A-1155463 (1) ([3]; 10% HS): 20 fold
